The values that follow come from PubChem BioAssay.

Experiment [1] can be described thus: reducers of endogenous Her2 protein level, primary screen, SKBR3 breast tumor cells, AlphaScreen, ATP viability (AID 461;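 active = Her2 level under about 52% in both replicate screens, with viability over 70% of control, limit read from the data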;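 as to Her2 level: lower value means less Her2 protein in the cells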;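 as to viability: percent of carrier control wells set as 100% viability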). The following applies: 18-24 h, measured here: SKBR3 viability, ATP luminescence, at 10 µM.
The target of experiment [2] is Receptor tyrosine-protein kinase erbB-2 (Homo sapiens) (UniProt P04626). The description is as above. The following applies: 18-24 h, at 10 µM, stronger effect = lower value.
Chain of Receptor tyrosine-protein kinase erbB-2 (Homo sapiens) (P04626 whole entry, looked up): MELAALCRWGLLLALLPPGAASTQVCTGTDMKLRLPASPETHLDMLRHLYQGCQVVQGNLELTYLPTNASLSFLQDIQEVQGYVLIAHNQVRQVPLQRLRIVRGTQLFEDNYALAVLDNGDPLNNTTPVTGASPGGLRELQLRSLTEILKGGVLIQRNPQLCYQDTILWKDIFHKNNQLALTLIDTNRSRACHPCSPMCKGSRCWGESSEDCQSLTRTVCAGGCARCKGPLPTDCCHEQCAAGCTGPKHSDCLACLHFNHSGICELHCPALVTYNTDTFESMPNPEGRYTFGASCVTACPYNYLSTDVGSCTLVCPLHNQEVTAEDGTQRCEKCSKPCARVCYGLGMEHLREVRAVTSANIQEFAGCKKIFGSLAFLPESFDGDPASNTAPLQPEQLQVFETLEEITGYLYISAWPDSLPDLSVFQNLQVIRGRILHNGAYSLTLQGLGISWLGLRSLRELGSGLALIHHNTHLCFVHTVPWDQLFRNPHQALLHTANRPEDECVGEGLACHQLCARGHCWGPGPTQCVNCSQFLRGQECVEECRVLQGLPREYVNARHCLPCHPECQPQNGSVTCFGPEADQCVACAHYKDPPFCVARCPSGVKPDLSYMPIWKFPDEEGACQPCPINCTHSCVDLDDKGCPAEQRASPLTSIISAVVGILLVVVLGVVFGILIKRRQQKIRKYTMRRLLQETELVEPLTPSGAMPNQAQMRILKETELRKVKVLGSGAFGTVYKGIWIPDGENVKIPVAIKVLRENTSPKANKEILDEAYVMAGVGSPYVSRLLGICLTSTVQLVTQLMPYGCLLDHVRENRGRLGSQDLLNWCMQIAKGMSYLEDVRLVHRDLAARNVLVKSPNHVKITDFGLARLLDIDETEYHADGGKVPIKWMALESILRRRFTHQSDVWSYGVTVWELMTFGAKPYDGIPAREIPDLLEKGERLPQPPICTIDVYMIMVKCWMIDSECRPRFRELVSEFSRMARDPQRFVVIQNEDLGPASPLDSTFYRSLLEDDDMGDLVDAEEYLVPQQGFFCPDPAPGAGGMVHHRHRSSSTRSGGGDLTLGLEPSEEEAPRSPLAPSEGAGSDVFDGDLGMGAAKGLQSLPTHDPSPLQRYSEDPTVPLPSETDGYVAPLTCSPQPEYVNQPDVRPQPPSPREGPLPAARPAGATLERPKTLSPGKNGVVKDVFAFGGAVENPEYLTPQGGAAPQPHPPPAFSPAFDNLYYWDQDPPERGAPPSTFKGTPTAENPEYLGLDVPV
Experiment [3] is described as follows: SK-BR-3 cell growth inhibitors, pilot screen, 24 h, human (AID 572;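 active = viability at or below 10% of carrier control in both of two separate runs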;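 also: compound exposure lasted between 18 and 24 h rather than exactly 24 h; 100% = carrier-treated control wells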). The following applies: SK-BR-3 viability, CellTiter-Glo luminescence, at 10 µM, stronger effect = lower value.
Experiment [4] is described as follows: HUVEC growth inhibition – cell-based, human, primary screen (AID 575;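 active = viability at or below 30% in both replicate assays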;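 also: 100% = median of untreated cell wells with 0.1% DMSO on each plate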). The following applies: HUVEC proliferation, CellTiter-Glo luminescence, 72 h; at 10 µM; stronger effect = lower value. In a few lines:
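Test system: primary human umbilical vein endothelial cells. Quantity: 1250 cells/well. Compound: single 10 µM dose, 0.1% DMSO, from 5x medium stock. Timing: 72 h treatment at 37 °C. Detection: ATP-based CellTiter-Glo luminescent read. Benchmarks: vehicle and MePR control wells. Format: 384-well plates coated with collagen.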

Experiment [5] can be described thus: growth inhibitors of H69AR lung tumor, primary screen, human, duplicate replicates (AID 580).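 Also: 100% = mean luminescence of untreated wells and 0% = no signal.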 The following applies: H69AR lung tumor cells viability, ATP luminescence, 72 h; at 10 µM; stronger effect = lower value.
Experiment [6] can be described thus: reversal of MRP1-mediated doxorubicin resistance, pilot screen, H69AR cells, doxorubicin co-treatment (AID 601;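 active = viability loss from added drug above about 55%, and viability with drug at most 40%, in both replicates, limit read from the data, passing the limit was not always enough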). The following applies: CellTiter-Glo, 72 h, at 10 µM; for differential viability (reversal): stronger effect = higher value.
Experiment [7] can be described thus: 384-well plate pilot, post-Golgi transport modulator project, inhibition of yeast transport mutant growth (AID 636; in the data active = inhibition above about 31%). The following applies: absorbance 615 nm, about 18 h, stronger effect = higher value.
Experiment [8] can be described thus: growth suppression of yeast trafficking mutant, preliminary HTS, modulators of trafficking downstream of Golgi apparatus project, 1536-format plate, OD 615 nm (AID 637; in the data active = inhibition above about 30%). The following applies: yeast transport mutant growth, absorbance 615 nm, 18 h; stronger effect = higher value.
The mark [9] stands for this setting: H69AR cells + 2 uM doxorubicin, measured here: viability with 2 uM doxorubicin, stronger effect = lower value.
The mark [10] stands for this setting: H69AR cells, compound alone cytotoxicity.

Calls of active or inactive are those of the source.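 The calls were made as follows, unless noted: active = viability at or under a set limit in both replicates, limit being median viability minus 3 SD (cut at about 48% in these data, passing the limit was not always enough); inconclusive = at or under the limit in just one replicate; inactive = at or above the limit in both replicates.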

On to `CCC(C)(C)n1nnnc1C(c1cc2cc(OC)ccc2[nH]c1=O)N1CCc2ccccc21` (stereo not given), for which the viability in experiment [1] is 97%; in experiment [3] it was 97% (inactive); in experiment [4] it was 67% (inactive); in experiment [5], 68% (inactive); in experiment [6] (setting [9]) it was 68.1%; in experiment [6] (setting [10]), 68%. Moreover, in experiment [2], the Her2 level is 78% (inactive). Besides, the differential viability (reversal) in experiment [6] (H69AR cells + 2 uM doxorubicin) was -0.155% (inactive). Further, the results for the inhibition in experiment [7] and in experiment [8] were -3.6% (inactive) and -4.59% (inactive), respectively.

On to `COc1ccc(C)cc1S(=O)(=O)N1CCN(Cc2ccccc2)CC1`, for which the viability was 98% in experiment [1]; 98% (inactive) in experiment [3]; 96.1% (inactive) in experiment [4]; 91.2% (inactive) in experiment [5]; 92.6% in experiment [6] (setting [9]); 91.2% in experiment [6] (setting [10]). Besides, in experiment [2], the Her2 level was 94.5% (inactive). Further, in experiment [6] (H69AR cells + 2 uM doxorubicin), the differential viability (reversal) is -1.38% (inactive). Moreover, the inhibition was -2.24% (inactive) in experiment [7] and 1.13% (inactive) in experiment [8].

For the compound `Cc1cc(C)cc(NC(=O)C2CCCN(S(=O)(=O)c3cnc[nH]3)C2)c1` (stereo not given), the viability was 99% in experiment [1]; 99% (inactive) in experiment [3]; 92.5% (inactive) in experiment [4]; 88.6% (inactive) in experiment [5]; 90.1% in experiment [6] (setting [9]); 88.6% in experiment [6] (setting [10]). Moreover, the Her2 level in experiment [2] was 96% (inactive). Further, the differential viability (reversal) in experiment [6] (H69AR cells + 2 uM doxorubicin) is -1.48% (inactive). In addition, the inhibition is -4.27% (inactive) in experiment [7] and 0.67% (inactive) in experiment [8].

On to `CN(C)/C=C1\N=C(c2ccc3c(c2)OCO3)OC1=O`, for which the viability is 91% in experiment [1]; 91% (inactive) in experiment [3]; 94.4% (inactive) in experiment [4]; 98.1% (inactive) in experiment [5]; 76.9% in experiment [6] (setting [9]); 98.1% in experiment [6] (setting [10]). Further, the Her2 level in experiment [2] was 94.5% (inactive). The differential viability (reversal) in experiment [6] (H69AR cells + 2 uM doxorubicin) was 21.1% (inactive). For the same compound, the inhibition is -1.56% (inactive) in experiment [7] and -4.5% (inactive) in experiment [8].

On to `O=C(CN(C(=O)CCC(=O)Nc1nccs1)c1ccccc1F)NCC1CCCO1` (stereo not given), for which the viability in experiment [1] is 110%; in experiment [3], 110% (inactive); in experiment [4], 105% (inactive); in experiment [5], 100% (inactive); in experiment [6] (setting [9]), 90.4%; in experiment [6] (setting [10]), 100%. Further, in experiment [2], the Her2 level was 104% (inactive). In addition, the differential viability (reversal) in experiment [6] (H69AR cells + 2 uM doxorubicin) was 9.81% (inactive). Besides, the inhibition in experiment [7] was -3.33% (inactive); in experiment [8], 13.1% (inactive).

With `O=C(Nc1ccccc1)N1C(=O)C2(OCCO2)c2ccccc21`, the viability in experiment [1] is 114%; in experiment [3] it was 114% (inactive); in experiment [4], 100% (inactive); in experiment [5], 87% (inactive); in experiment [6] (setting [9]), 98.8%; in experiment [6] (setting [10]) it was 87%. Besides, in experiment [2], the Her2 level is 118% (inactive). For the same compound, the differential viability (reversal) in experiment [6] (H69AR cells + 2 uM doxorubicin) is -11.8% (inactive). Further, the inhibition in experiment [7] was -0.79% (inactive); in experiment [8], 1.64% (inactive).

For the compound `CC(C)N(C(=O)COC(=O)c1ccc(O)cc1)C(C)C`, the viability in experiment [1] is 96.5%; in experiment [3], 96.5% (inactive); in experiment [4], 88.3% (inactive); in experiment [5], 97.6% (inactive); in experiment [6] (setting [9]) it was 87.8%; in experiment [6] (setting [10]), 97.6%. Moreover, the Her2 level in experiment [2] was 87.5% (inactive). Also, the differential viability (reversal) in experiment [6] (H69AR cells + 2 uM doxorubicin) was 9.85% (inactive). The values for the inhibition in experiment [7] and in experiment [8] were 0.39% (inactive) and -0.16% (inactive), respectively.

For `COc1ccccc1N1C(=O)c2ccccc2NC1c1ccncc1` (stereo not given), the viability was 104% in experiment [1]; 104% (inactive) in experiment [3]; 101% (inactive) in experiment [4]; 104% (inactive) in experiment [5]; 94% in experiment [6] (setting [9]); 104% in experiment [6] (setting [10]). For the same compound, in experiment [2], the Her2 level was 100% (inactive). Besides, in experiment [6] (H69AR cells + 2 uM doxorubicin), the differential viability (reversal) was 9.81% (inactive). In addition, the inhibition in experiment [7] was -1.51% (inactive); in experiment [8], -7.14% (inactive).

As for `Cn1c(SCC(=O)O)nnc1C1CCCCC1`, the viability was 102% in experiment [1]; 102% (inactive) in experiment [3]; 99.7% (inactive) in experiment [4]; 92.7% (inactive) in experiment [5]; 93.9% in experiment [6] (setting [9]); 92.7% in experiment [6] (setting [10]). For the same compound, in experiment [2], the Her2 level is 110% (inactive). In addition, the differential viability (reversal) in experiment [6] (H69AR cells + 2 uM doxorubicin) was -1.2% (inactive). Further, the inhibition in experiment [7] was 0.27% (inactive); in experiment [8], 8.85% (inactive).

For the compound `Cn1c(=O)c2[nH]c(NCC3CCCO3)nc2n(-c2ccccc2)c1=O` (stereo not given), the viability in experiment [1] is 94.5%; in experiment [3] it was 94.5% (inactive); in experiment [4] it was 116% (inactive); in experiment [5], 102% (inactive); in experiment [6] (setting [9]), 91.5%; in experiment [6] (setting [10]) it was 102%. In addition, the Her2 level in experiment [2] is 81% (inactive). The differential viability (reversal) in experiment [6] (H69AR cells + 2 uM doxorubicin) was 10.4% (inactive). In addition, the values for the inhibition in experiment [7] and in experiment [8] were -4.87% (inactive) and 3.67% (inactive), respectively.

For the compound `Cc1nc(N2CCc3ccccc32)[nH]c(=O)c1CCC(C)C`, the viability is 87.5% in experiment [1]; 87.5% (inactive) in experiment [3]; 72.3% (inactive) in experiment [4]; 79.1% (inactive) in experiment [5]; 70% in experiment [6] (setting [9]); 79.1% in experiment [6] (setting [10]). Also, the Her2 level in experiment [2] is 89% (inactive). In addition, the differential viability (reversal) in experiment [6] (H69AR cells + 2 uM doxorubicin) was 9.09% (inactive). Further, the inhibition is -2.99% (inactive) in experiment [7] and 6.17% (inactive) in experiment [8].

For the compound `Cc1[nH]c(=O)[nH]c(=O)c1S(=O)(=O)N1c2ccc(F)cc2CCC1C` (stereo not given), the viability in experiment [1] is 97.5%; in experiment [3], 97.5% (inactive); in experiment [4] it was 100% (inactive); in experiment [5], 95.7% (inactive); in experiment [6] (setting [9]), 99.6%; in experiment [6] (setting [10]), 95.7%. Also, in experiment [2], the Her2 level was 90% (inactive). Further, the differential viability (reversal) in experiment [6] (H69AR cells + 2 uM doxorubicin) is -3.9% (inactive). The results for the inhibition in experiment [7] and in experiment [8] were -6.97% (inactive) and 3.17% (inactive), respectively.

Regarding `COC(=O)c1ccc(CNC(=O)CSc2nc3sc(C)c(C)c3c(=O)n2C)o1`, the viability in experiment [1] was 93.5%; in experiment [3], 93.5% (inactive); in experiment [4], 97.5% (inactive); in experiment [5], 98.5% (inactive); in experiment [6] (setting [9]), 82.9%; in experiment [6] (setting [10]), 98.5%. Also, in experiment [2], the Her2 level was 102% (inactive). In addition, the differential viability (reversal) in experiment [6] (H69AR cells + 2 uM doxorubicin) was 15.5% (inactive). The results for the inhibition in experiment [7] and in experiment [8] were 0.65% (inactive) and -4.33% (inactive), respectively.

For the compound `N#Cc1c(N)nc2c(c1-c1ccncc1)CCCCC2`, the viability in experiment [1] is 102%; in experiment [3], 102% (inactive); in experiment [4], 78.2% (inactive); in experiment [5], 90.7% (inactive); in experiment [6] (setting [9]) it was 94%; in experiment [6] (setting [10]) it was 90.7%. Also, the Her2 level in experiment [2] was 86.5% (inactive). In addition, the differential viability (reversal) in experiment [6] (H69AR cells + 2 uM doxorubicin) is -3.37% (inactive). For the same compound, the inhibition in experiment [7] is -4.4% (inactive); in experiment [8] it was 4.43% (inactive).

Regarding `CCOc1ccc2nc(SCC#N)c(C#N)cc2c1`, the viability in experiment [1] is 93%; in experiment [3] it was 93% (inactive); in experiment [4], 104% (inactive); in experiment [5] it was 100% (inactive); in experiment [6] (setting [9]) it was 84%; in experiment [6] (setting [10]), 100%. Besides, the Her2 level in experiment [2] is 106% (inactive). The differential viability (reversal) in experiment [6] (H69AR cells + 2 uM doxorubicin) is 16.1% (inactive). In addition, the figures for the inhibition in experiment [7] and in experiment [8] were -3.2% (inactive) and -0.32% (inactive), respectively.

As for `CCCNC(=O)c1ccccc1NC(=O)CN(c1ccccc1OCC)S(C)(=O)=O`, the viability in experiment [1] was 87%; in experiment [3], 87% (inactive); in experiment [4], 112% (inactive); in experiment [5], 98.1% (inactive); in experiment [6] (setting [9]), 90.6%; in experiment [6] (setting [10]), 98.1%. Also, the Her2 level in experiment [2] was 111% (inactive). Further, the differential viability (reversal) in experiment [6] (H69AR cells + 2 uM doxorubicin) is 7.5% (inactive). The inhibition in experiment [7] was -0.13% (inactive); in experiment [8], -2.33% (inactive).
